These results are taken from ChEMBL document CHEMBL4145447, “4-arylamidobenzyl substituted 5-bromomethylene-2(5H)-furanones for chronic bacterial infection” (Eur J Med Chem, 2018).

The inhibition is the percentage by which the read-out fell short of the control.

The source made the active and inactive calls. No cut-off for these calls is given here.

Data set [1] concerns RAW264.7. In words: Anti-inflammatory activity in mouse RAW264.7 cells assessed as inhibition of LPS-induced IL-6 production by measuring IL-6 level at 10 uM preincubated for 2 hrs followed by LPS stimulation and measured after 24 hrs by ELISA (reference value: 407.6 +/- 16.7 pg/ml). In general terms: In an ELISA, binding on a coated surface is turned into a signal by an enzyme label.

The test system of data set [2] is Pseudomonas aeruginosa PAO1. The experiment in a line: Inhibition of Pseudomonas aeruginosa PAO1 GFP-fused quorum sensing rhlA at 10 uM measured every 15 mins up to 12 hrs by GFP reporter gene assay relative to control. The essentials: (§1)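 GFP reporter strains of P. aeruginosa PAO1 (lasB-, rhlA- or pqsA-promoter fused to unstable gfp(ASV)) grown overnight in LB at 37 °C, 200 rpm, 18 h, then diluted 1:100. Culture mixed 1:1 with compound diluted in LB from 10 mM DMSO stock (0.1% DMSO final). Fluorescence (ex 485/em 528 nm) read every 15 min at 37 °C for ≥12 h.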
On the technique in general: Reporter assays use an easily measured gene product as a stand-in for the process of interest.

For data set [3], the system named is RAW264.7. The experiment in a line: Anti-inflammatory activity in mouse RAW264.7 cells assessed as inhibition of LPS-induced IL-6 production by measuring […] level at 10 uM preincubated for 2 hrs followed by LPS stimulation and measured after 12 hrs by ELISA (reference value: 175.2 +/- 10.2 pg/ml). The format is functional.
The subject of data set [4] is RAW264.7. The experiment in a line: Anti-inflammatory activity in mouse RAW264.7 cells assessed as inhibition of LPS-induced NO production at 10 uM preincubated for 2 hrs followed by LPS stimulation and measured after 48 hrs by Griess method relative to control. The format is functional. The essentials: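 RAW264.7 cells seeded at 5 × 10^4/well and cultured 18 h, then given 10 µM compound plus LPS 100 ng/mL for 48 h at 37 °C. Supernatant mixed 1:1 with Griess reagent (1% sulfanilamide, 0.1% naphthylethylenediamine in 5% phosphoric acid) for 10 min; nitrite read at OD540.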
(In general: Griess reagent forms a coloured azo dye with nitrite.)

For data set [5], the target named is T1, Peroxisome proliferator-activated receptor gamma (Mus musculus) (UniProt P37238).
T1 sequence (whole entry): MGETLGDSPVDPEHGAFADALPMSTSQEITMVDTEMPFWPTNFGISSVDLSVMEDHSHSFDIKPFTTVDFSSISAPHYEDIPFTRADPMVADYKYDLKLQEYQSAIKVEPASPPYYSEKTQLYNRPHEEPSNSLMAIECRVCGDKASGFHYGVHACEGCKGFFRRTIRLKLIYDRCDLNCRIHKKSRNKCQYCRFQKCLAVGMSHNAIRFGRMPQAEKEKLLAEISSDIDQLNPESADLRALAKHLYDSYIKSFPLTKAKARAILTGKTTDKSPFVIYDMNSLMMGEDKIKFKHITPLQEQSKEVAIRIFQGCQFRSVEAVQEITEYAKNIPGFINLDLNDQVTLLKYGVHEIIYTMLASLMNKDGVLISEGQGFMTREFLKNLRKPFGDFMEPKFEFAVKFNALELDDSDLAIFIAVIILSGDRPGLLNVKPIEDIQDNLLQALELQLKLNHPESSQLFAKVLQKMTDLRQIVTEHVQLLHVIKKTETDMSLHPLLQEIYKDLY
The experiment in a line: Agonist activity at PPARgamma in mouse RAW264.7 cells assessed as inhibition of LPS-induced MAPK p38 phosphorylation at Thr180/Tyr182 residues at 10 uM preincubated for 1 hr followed by LPS stimulation and measured after 4 hrs by Western blot analysis. In kind it is cell-based. The essentials: (§2)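 Western blot: RAW264.7 cells (2 × 10^6/well) pretreated 1 h with compound (10 µM), antagonist GW9662 (5 µM) where stated, then LPS 500 ng/mL for 4 h. Lysis on ice with PMSF, BCA-normalised protein on SDS gels, PVDF transfer, milk block, phospho- and total-protein primary antibodies, HRP secondary, ECL detection. Densitometry normalised to internal control; n = 3.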

Data set [6] concerns the target Elastase (Pseudomonas aeruginosa (strain ATCC 15692 / PAO1 / 1C / PRS 101 / LMG12228)) (UniProt P14756). In words: Inhibition of Pseudomonas aeruginosa PAO1 GFP-fused quorum sensing lasB at 10 uM measured every 15 mins up to 12 hrs by GFP reporter gene assay relative to control. The essentials: as §1
The subject of the next data set is Pseudomonas aeruginosa. In words: Growth inhibition of Pseudomonas aeruginosa PAO1 at 5 to 100 uM measured every 15 mins up to 12 hrs. In kind it is organism-based. The conditions noted are these: in vitro. The essentials:
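Growth of P. aeruginosa PAO1 was run like the reporter assay. The overnight LB culture was diluted in fresh LB and mixed in equal parts with compound diluted in LB, then growth was monitored in 96-well plates.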

For data set [7], the target named is T1, Peroxisome proliferator-activated receptor gamma (Mus musculus). In words: Agonist activity at PPARgamma in mouse RAW264.7 cells assessed as inhibition of LPS-induced ERk1/2 phosphorylation at Thr202/Tyr204 residues at 10 uM preincubated for 1 hr followed by LPS stimulation and measured after 4 hrs by Western blot analysis. In kind it is cell-based. The essentials:
as §2

Data set [8] has the same target. The experiment in a line: Agonist activity at PPARgamma in mouse RAW264.7 cells assessed as inhibition of LPS-induced ERk1/2 phosphorylation at Thr202/Tyr204 residues at 10 uM preincubated for 1 hr followed by LPS stimulation and measured after 4 hrs in presence of PPARgamma antagonist GW9662 by Western blot analysis. The format is cell-based. Put shortly: as §2

For data set [9] the target is unchanged. In words: Agonist activity at PPARgamma in mouse RAW264.7 cells assessed as inhibition of LPS-induced MAPK p38 phosphorylation at Thr180/Tyr182 residues at 10 uM preincubated for 1 hr followed by LPS stimulation and measured after 4 hrs in presence of PPARgamma antagonist GW9662 by Western blot analysis. In kind it is cell-based. The essentials:
as §2

For data set [10] the target is unchanged. The experiment in a line: Agonist activity at PPARgamma in mouse RAW264.7 cells assessed as inhibition of LPS-induced NF-kB p65 phosphorylation at 10 uM preincubated for 1 hr followed by LPS stimulation and measured after 4 hrs in presence of PPARgamma antagonist GW9662 by Western blot analysis. The format is cell-based. The essentials:
as §2

The target is the same in data set [11]. The experiment in a line: Agonist activity at PPARgamma in mouse RAW264.7 cells assessed as inhibition of LPS-induced NF-kB p65 phosphorylation at 10 uM preincubated for 1 hr followed by LPS stimulation and measured after 4 hrs by Western blot analysis. In kind it is cell-based. The essentials:
as §2

Data set [12] shares this target. In words: Agonist activity at PPARgamma in mouse RAW264.7 cells assessed as inhibition of LPS-induced IkB-alpha phosphorylation at Ser32/36 residues at 10 uM preincubated for 1 hr followed by LPS stimulation and measured after 4 hrs in presence of PPARgamma antagonist GW9662 by Western blot analysis. The format is cell-based. The essentials:
as §2

For data set [13] the target is unchanged. In words: Agonist activity at PPARgamma in mouse RAW264.7 cells assessed as inhibition of LPS-induced IkB-alpha phosphorylation at Ser32/36 residues at 10 uM preincubated for 1 hr followed by LPS stimulation and measured after 4 hrs by Western blot analysis. The format is cell-based. Put shortly: as §2
Data set [14] relates to RAW264.7. The experiment in a line: Anti-inflammatory activity in mouse RAW264.7 cells assessed as inhibition of LPS-induced TNF-alpha production by measuring TNF-alpha level at 10 uM preincubated for 2 hrs followed by LPS stimulation and measured after 24 hrs by ELISA (reference value: 24216 +/- 498.7 pg/ml). In kind it is functional.

Chain of Elastase (Pseudomonas aeruginosa (strain ATCC 15692 / PAO1 / 1C / PRS 101 / LMG12228)) (P14756 198-498 limits assumed): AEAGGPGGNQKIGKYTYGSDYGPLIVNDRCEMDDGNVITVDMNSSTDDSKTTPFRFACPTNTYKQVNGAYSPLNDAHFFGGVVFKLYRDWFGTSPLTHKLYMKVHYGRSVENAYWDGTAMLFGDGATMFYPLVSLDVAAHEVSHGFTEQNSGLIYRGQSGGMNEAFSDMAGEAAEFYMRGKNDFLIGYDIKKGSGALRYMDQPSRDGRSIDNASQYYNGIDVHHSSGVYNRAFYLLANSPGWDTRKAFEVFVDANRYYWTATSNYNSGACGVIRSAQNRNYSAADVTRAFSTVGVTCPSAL

As for `O=C(Cc1ccc(F)cc1)Nc1ccc(CC2=CC(=O)OC2=CBr)cc1`, the figures for the Activity in the data set with RAW264.7 [1], in the data set on RAW264.7 [3] and in the data set with RAW264.7 [14] were 145.2 pg/mL, 66.3 pg/mL and 18322 pg/mL, respectively. Besides, the inhibition in [2] worked out at 14.7%; in [6], 15.2%. The inhibition at 10 µM with RAW264.7 [4] was 73.7%. Moreover, the inhibition entry in data set [5], in data set [7], in data set [11] and in data set [13] was “Active” each time. The “growth inhibition (GI)” value with Pseudomonas aeruginosa is on record as “Non-Toxic”. Further, the inhibition result in data set [8], in data set [9], in data set [10] and in data set [12] was “inactive” throughout.
In the case of `O=C(C=Cc1ccccc1)Nc1ccc(CC2=CC(=O)O/C2=C/Br)cc1`, the Activity in the data set on RAW264.7 [1] stood at 158.2 pg/mL; in the data set on RAW264.7 [3] it was 75.3 pg/mL; with RAW264.7 [14], 19550 pg/mL. Besides, the inhibition in [2] is 12%; in [6] it was 11.8%. Also, the inhibition at 10 µM with RAW264.7 [4] is 70%. The inhibition entry in data set [5], in data set [7], in data set [11] and in data set [13] was “Active” each time. In addition, the “growth inhibition (GI)” value in the data set with Pseudomonas aeruginosa is given as “Non-Toxic”. The inhibition result in data set [8], in data set [9], in [10] and in data set [12] was “inactive” each time.
